Tests used:
Format in all cases: functional
[1] = test system: MDA-MB-231; test: Cytotoxicity against human MDA-MB-231 cells after 48 hrs by SRB assay; conditions: MDA-MB-231, 48 h
Procedure, shortened: (§1)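 NCI 60-cell-line screen. Cells preincubated 24 h at 37 °C, 5% CO2; time-zero plates TCA-fixed. Compounds dissolved in DMSO and tested at five concentrations (100, 10, 1.0, 0.1, 0.01 µM) for 48 h continuous exposure. Adherent cells fixed with cold TCA (10% final), then SRB stained; absorbance at 515 nm. GI50, TGI and LC50 calculated from growth relative to time-zero and untreated controls.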

[2] = test system: HOP-92; test: Cytotoxicity against human HOP92 cells after 48 hrs by SRB assay; conditions: HOP-92, 48 h; procedure, shortened: as §1
[3] = test system: SNB-19; test: Cytotoxicity against human SNB19 cells after 48 hrs by SRB assay; conditions: SNB-19, 48 h
Procedure, shortened: (§2)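 NCI 60-cell screen. Cells grew 24 h (37 °C, 5% CO2) before compound was added. Compounds were in DMSO and diluted in medium with gentamicin, then tested at five levels (100, 10, 1.0, 0.1, 0.01 µM) with 48 h continuous exposure. Adherent cells were fixed with TCA (10% final) and stained with 0.4% SRB, absorbance read at 515 nm. A time-zero plate was included. LC50 is the concentration giving 50% loss of protein relative to time zero.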

[4] = test system: MDA-MB-435; test: Cytotoxicity against human MDA-MB-435 cells after 48 hrs by SRB assay; conditions: MDA-MB-435, 48 h; procedure, shortened: as §1
[5] = test system: SK-MEL-2; test: Cytotoxicity against human SK-MEL-2 cells after 48 hrs by SRB assay; conditions: SK-MEL-2, 48 h; procedure, shortened: as §1
[6] = test system: OVCAR-4; test: Cytotoxicity against human OVCAR4 cells after 48 hrs by SRB assay; conditions: OVCAR-4, 48 h; procedure, shortened: as §1
[7] = test system: Plasmodium falciparum; test: Antimalarial activity against Plasmodium falciparum NF54 infected in human serum at 20 ug/ml after 48 hrs by fluorometric method
Procedure, shortened: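 Asynchronous P. falciparum NF54 at 1.5–2% parasitemia, 5% hematocrit in RPMI with 10% human serum, exposed 48 h at 37 °C under 90% N2/5% CO2/5% O2 at the stated concentration; parasite DNA stained with ethidium bromide after proteinase K lysis; viability % = (Flu treated − medium)/(Flu untreated − medium) ×100; triplicate.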

[8] = test system: TK-10; test: Cytotoxicity against human TK10 cells after 48 hrs by SRB assay; conditions: TK-10, 48 h; procedure, shortened: as §2
[9] = test system: SF-539; test: Cytotoxicity against human SF539 cells after 48 hrs by SRB assay; conditions: SF-539, 48 h; for CC50: read-out: LC50 (the source's name); procedure, shortened: as §1
[10] = test system: T47D; test: Cytotoxicity against human T47D cells after 48 hrs by SRB assay; procedure, shortened: as §2
[11] = test system: NCI-H23; test: Cytotoxicity against human NCI-H23 cells after 48 hrs by SRB assay; conditions: NCI-H23, 48 h; for CC50: read-out: LC50 (the source's name); procedure, shortened: as §1
[12] = Cytotoxicity against human EKVX cells after 48 hrs by SRB assay; procedure, shortened: as §1
[13] = test system: RXF 393; test: Cytotoxicity against human RXF393 cells after 48 hrs by SRB assay; conditions: RXF 393, 48 h; procedure, shortened: as §1
[14] = test system: SF-268; test: Cytotoxicity against human SF268 cells after 48 hrs by SRB assay; conditions: SF-268, 48 h; procedure, shortened: as §1
[15] = test system: NCI-H522; test: Cytotoxicity against human NCI-H522 cells after 48 hrs by SRB assay; conditions: NCI-H522, 48 h; for CC50: read-out: LC50 (the source's name); procedure, shortened: as §1
[16] = test system: UO-31; test: Cytotoxicity against human UO31 cells after 48 hrs by SRB assay; conditions: UO-31, 48 h; procedure, shortened: as §2
[17] = test system: DU-145; test: Cytotoxicity against human DU145 cells after 48 hrs by SRB assay; conditions: DU-145, 48 h; procedure, shortened: as §1
[18] = test system: SNB-75; test: Cytotoxicity against human SNB75 cells after 48 hrs by SRB assay; conditions: SNB-75, 48 h; procedure, shortened: as §2
[19] = test system: HOP-62; test: Cytotoxicity against human HOP62 cells after 48 hrs by SRB assay; conditions: HOP-62, 48 h; procedure, shortened: as §1
[20] = test system: OVCAR-3; test: Cytotoxicity against human OVCAR3 cells after 48 hrs by SRB assay; conditions: OVCAR-3, 48 h; procedure, shortened: as §1
[21] = test system: NCI-H226; test: Cytotoxicity against human NCI-H226 cells after 48 hrs by SRB assay; conditions: NCI-H226, 48 h; procedure, shortened: as §1
[22] = test system: HL-60(TB); test: Cytotoxicity against human HL-60(TB) cells after 48 hrs by SRB assay; conditions: HL-60, 48 h; for CC50: read-out: LC50 (the source's name); procedure, shortened: as §1
[23] = test system: Hs-578T; test: Cytotoxicity against human Hs578T cells after 48 hrs by SRB assay; procedure, shortened: as §1
[24] = test system: SN12C; test: Cytotoxicity against human SN12C cells after 48 hrs by SRB assay; procedure, shortened: as §1
[25] = test system: ACHN; test: Cytotoxicity against human ACHN cells after 48 hrs by SRB assay; conditions: for CC50: read-out: LC50 (the source's name); procedure, shortened: as §1
[26] = test system: UACC-62; test: Cytotoxicity against human UACC62 cells after 48 hrs by SRB assay; conditions: UACC-62, 48 h; for CC50: read-out: LC50 (the source's name); procedure, shortened: as §2
[27] = test system: UACC-257; test: Cytotoxicity against human UACC257 cells after 48 hrs by SRB assay; conditions: UACC-257, 48 h; procedure, shortened: as §2
[28] = test system: MCF7; test: Cytotoxicity against human MCF7 cells after 48 hrs by SRB assay; conditions: MCF7, 48 h; for CC50: read-out: LC50 (the source's name); procedure, shortened: as §1
[29] = test system: SW-620; test: Cytotoxicity against human SW620 cells after 48 hrs by SRB assay; conditions: SW-620, 48 h; procedure, shortened: as §2
[30] = test system: OVCAR-5; test: Cytotoxicity against human OVCAR5 cells after 48 hrs by SRB assay; conditions: OVCAR-5, 48 h; procedure, shortened: as §1
[31] = test system: A549; test: Cytotoxicity against human A549/ATCC cells after 48 hrs by SRB assay; conditions: A549, 48 h; for CC50: read-out: LC50 (the source's name); procedure, shortened: as §1
[32] = test system: NCI-H460; test: Cytotoxicity against human NCI-H460 cells after 48 hrs by SRB assay; conditions: NCI-H460, 48 h; procedure, shortened: as §1
[33] = test system: HCC 2998; test: Cytotoxicity against human HCC2998 cells after 48 hrs by SRB assay; conditions: HCC 2998, 48 h; procedure, shortened: as §1

## CC(=O)N1N=C(c2ccc(Nc3ccnc4cc(Cl)ccc34)cc2)CC1c1ccc(Cl)cc1 (configuration not stated)
[1]
  GI50: > 100 µM
  LC50 (concentration killing 50% of cells present at time zero): > 100 µM
[2]
  GI50: > 100 µM
  LC50 (concentration killing 50% of cells): > 100 µM
[3]
  GI50: > 100 µM
  LC50: > 100 µM
[4]
  GI50: 0.57 µM
  LC50: > 100 µM
[5]
  GI50: > 100 µM
  LC50: > 100 µM
[6]
  GI50: 6.92 µM
  LC50: > 100 µM
[7]
  inhibition at 20 µg/mL: 32.9%
[8]
  GI50: > 100 µM
  LC50 (concentration giving 50% cell loss vs time zero): > 100 µM
[9]
  GI50: > 100 µM
  CC50: > 100 µM
[10]
  GI50: 1.57 µM
  LC50 (concentration giving 50% cell kill relative to time zero): > 100 µM
[11]
  GI50: > 100 µM
  CC50: > 100 µM
[12]
  LC50: > 100 µM
[13]
  GI50: 5.07 µM
  LC50 (concentration killing 50% of cells): > 100 µM
[14]
  GI50: 9.1 µM
  LC50: > 100 µM
[15]
  GI50: 5.05 µM
  CC50: > 100 µM
[16]
  GI50: 3.87 µM
  LC50: > 100 µM
[17]
  GI50: > 100 µM
  LC50 (concentration killing 50% of cells): > 100 µM
[18]
  LC50 (50% net cell kill): > 100 µM
[19]
  GI50: > 100 µM
  LC50 (50% lethal concentration): > 100 µM
[20]
  GI50: 7.19 µM
  LC50: > 100 µM
[21]
  GI50: > 100 µM
  LC50 (50% lethal concentration): > 100 µM
[22]
  GI50: 3.56 µM
  CC50: > 100 µM
[23]
  GI50: > 100 µM
  LC50 (50% net cell kill): > 100 µM
[24]
  GI50: 30.7 µM
  LC50 (50% net cell kill relative to time zero): > 100 µM
[25]
  GI50: 3.96 µM
  CC50: > 100 µM
[26]
  GI50: 2.95 µM
  CC50: > 100 µM
[27]
  GI50: > 100 µM
  LC50: > 100 µM
[28]
  GI50: 4.04 µM
  CC50: > 100 µM
[29]
  GI50: 100 µM
  LC50: > 100 µM
[30]
  GI50: > 100 µM
  LC50: > 100 µM
[31]
  GI50: 8.81 µM
  CC50: > 100 µM
[32]
  GI50: > 100 µM
  LC50: > 100 µM
[33]
  GI50: > 100 µM
  LC50: > 100 µM

## O=CN1N=C(c2ccc(Nc3ccnc4cc(Cl)ccc34)cc2)CC1c1ccc(Cl)cc1 (configuration not stated)
[1]
  GI50: 1.43 µM
  LC50 (concentration killing 50% of cells present at time zero): > 100 µM
[2]
  GI50: > 100 µM
  LC50 (concentration killing 50% of cells): > 100 µM
[3]
  GI50: 1.92 µM
  LC50: > 100 µM
[4]
  GI50: 0.2 µM
  LC50: > 100 µM
[5]
  GI50: 7.86 µM
  LC50: > 100 µM
[6]
  GI50: 6.48 µM
  LC50: > 100 µM
[7]
  inhibition at 20 µg/mL: 1.1%
[8]
  GI50: 9.57 µM
  LC50 (concentration giving 50% cell loss vs time zero): > 100 µM
[9]
  GI50: 0.58 µM
  CC50: > 100 µM
[10]
  GI50: 1.56 µM
  LC50 (concentration giving 50% cell kill relative to time zero): > 100 µM
[11]
  GI50: 2.77 µM
  CC50: > 100 µM
[12]
  LC50: > 100 µM
[13]
  GI50: 1.88 µM
  LC50 (concentration killing 50% of cells): > 100 µM
[14]
  GI50: 0.85 µM
  LC50: > 100 µM
[15]
  GI50: 0.39 µM
  CC50: > 100 µM
[16]
  GI50: 1.3 µM
  LC50: > 100 µM
[17]
  GI50: 1.94 µM
  LC50 (concentration killing 50% of cells): > 100 µM
[18]
  GI50: 0.42 µM
  LC50 (50% net cell kill): > 100 µM
[19]
  GI50: 0.86 µM
  LC50 (50% lethal concentration): > 100 µM
[20]
  GI50: 0.35 µM
  LC50: > 100 µM
[21]
  GI50: 4.66 µM
  LC50 (50% lethal concentration): > 100 µM
[22]
  GI50: 0.38 µM
  CC50: > 100 µM
[23]
  GI50: 3.93 µM
  LC50 (50% net cell kill): > 100 µM
[24]
  GI50: 0.98 µM
  LC50 (50% net cell kill relative to time zero): > 100 µM
[25]
  GI50: 1 µM
  CC50: > 100 µM
[26]
  GI50: 0.57 µM
  CC50: > 100 µM
[27]
  GI50: > 100 µM
  LC50: > 100 µM
[28]
  GI50: 0.48 µM
  CC50: > 100 µM
[29]
  GI50: 0.48 µM
  LC50: > 100 µM
[30]
  GI50: 6.46 µM
  LC50: > 100 µM
[31]
  GI50: 0.99 µM
  CC50: > 100 µM
[32]
  GI50: 0.59 µM
  LC50: > 100 µM
[33]
  GI50: 1.61 µM
  LC50: > 100 µM

Source: ChEMBL document CHEMBL2417469, “Synthesis of novel analogs of 2-pyrazoline obtained from [(7-chloroquinolin-4-yl)amino]chalcones and hydrazine as potential antitumor and antimalarial agents” (Eur J Med Chem, 2013)
